Measured values reported in ChEMBL document CHEMBL4177753, “Structural Modification of Natural Product Ganomycin I Leading to Discovery of a α-Glucosidase and HMG-CoA Reductase Dual Inhibitor Improving Obesity and Metabolic Dysfunction in Vivo” (J Med Chem, 2018).
Calls of active or inactive are those of the source. The rule behind the calls is not given here.

Tests used:
[1] = Chemical stability of the compound at 0.4 mg/ml at room temperature after 3 weeks by HPLC method; format: physicochemical; settings: 504 h
[2] = system: Mus musculus; test: Toxicity in C57BL/6J mouse assessed as effect on body weight at 30 mg/kg administered daily via oral gavage for 3 months; format: organism-based; settings: in vivo
Summary of the method: (§1)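 Long-term safety study in C57BL/6J mice, 20 male and 20 female, sorted by gender, blood glucose and body weight into four groups (n = 10 each). Treated groups of each sex got 30.0 mg/kg daily by oral gavage in soybean vehicle. Vehicle groups got an equal volume of soybean. Dosing ran three months, with behavior, survival, body weight, blood glucose, liver function and organ coefficients recorded.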

[3] = system: Mus musculus; test: Toxicity in C57BL/6J mouse assessed as effect on plasma ALT levels at 30 mg/kg administered daily via oral gavage for 3 months; format: organism-based; settings: in vivo; summary of the method: as §1
[4] = Tmax in Sprague-Dawley rat at 2 mg/kg, po; format: ADME, organism-based; settings: in vivo
Summary of the method: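 Six male Sprague-Dawley rats (0.21–0.23 kg) dosed orally at 2.0 mg/kg; blood from orbital vein at 0–16 h into heparinized tubes; plasma protein precipitated with methanol plus internal standard. Quantified by UPLC–Q-TOF MS, ESI positive, single ion monitoring (m/z 367.2637); linear range 0.54–107 ng/ml.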

[5] = Half life in Sprague-Dawley rat at 2 mg/kg, po; format: ADME, organism-based; settings: in vivo
Summary of the method: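 Male Sprague-Dawley rats (n = 6, 0.21–0.23 kg), single oral dose 2.0 mg/kg. Orbital blood sampled 0–16 h into heparinized tubes. Plasma was protein-precipitated with methanol, with internal standard added. Quantified by UPLC-ESI(+)-QTOF-MS in SIM mode on a C18 column with a methanol/0.3% formic acid water gradient. Linear range 0.54–107 ng/ml.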

[6] = system: Mus musculus; test: Antiobesity activity in ob/ob mouse assessed as reduction in absolute fat mass at 3 mg/kg administered daily via oral gavage for 31 days; format: functional, organism-based
Summary of the method: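 Male ob/ob mice, n = 10 per group, grouped by blood glucose and body weight. Daily gavage at 0.3, 1.0 or 3.0 mg/kg in soybean vehicle, with soybean vehicle controls and C57BL/6J controls. Body weight, cumulative food intake, LEE index, fat mass and lean mass recorded. Mean ± SEM, one-way ANOVA with Tukey test.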

[7] = system: Mus musculus; test: Hypoglycemic activity in ob/ob mouse assessed as decrease in blood glucose AUC at 0.3 to 3 mg/kg administered daily via oral gavage for 27 days by ITT; format: functional, organism-based
Summary of the method: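 Male ob/ob or high-fat-diet C57BL/6J mice dosed daily by gavage at 0.3–3.0 mg/kg. OGTT: glucose 2 g/kg orally after overnight fast. ITT: insulin 0.6 U/kg i.p. after 4 h fast. Glucometer readings at 0, 40, 80 and 120 min; AUC computed from the curves.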

[8] = system: Mus musculus; test: Hypoglycemic activity in C57BL/6J DIO mouse assessed as increase in insulin sensitive index at 0.3 to 3 mg/kg administered daily via oral gavage for 5 weeks; format: functional, organism-based
Summary of the method: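 Male high-fat-diet C57BL/6J mice, daily gavage at 0.3–3.0 mg/kg for 5 weeks. ISI calculated as […].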

[9] = system: Mus musculus; test: Hypolipidemic activity in ob/ob mouse assessed as decrease in plasma triglyceride levels administered daily via oral gavage for 31 days; format: functional, organism-based
[10] = system: Mus musculus; test: Hypolipidemic activity in ob/ob mouse assessed as decrease in plasma LDL-C levels at 1 mg/kg administered daily via oral gavage for 31 days relative to vehicle-treated control; format: functional; parameters: scale not given: the % may be the effect or the level left
[11] = system: Mus musculus; test: Hypolipidemic activity in C57BL/6J DIO mouse assessed as decrease in plasma triglyceride levels at 0.3 to 3 mg/kg administered daily via oral gavage for 5 weeks; format: functional, organism-based
Summary of the method: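 High-fat-diet male C57BL/6J mice, n = 8 per group, daily gavage at 0.3–3.0 mg/kg in soybean vehicle for 5 weeks. Serum total cholesterol, triglycerides and free fatty acids measured.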

[12] = system: Mus musculus; test: Hypolipidemic activity in ob/ob mouse assessed as decrease in liver free fatty acid levels at 0.3 to 3 mg/kg administered daily via oral gavage for 31 days; format: functional, organism-based
[13] = system: Mus musculus; test: Hypolipidemic activity in ob/ob mouse assessed as decrease in fat deposition in liver at 3 mg/kg administered daily via oral gavage for 31 days by […] staining-based microscopic method; format: functional, organism-based
Summary of the method: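 Male ob/ob mice dosed by gavage (soybean vehicle); liver and abdominal white adipose tissue fixed in 10% formaldehyde-PBS pH 7.4, paraffin-embedded, sectioned, stained with H&E, Oil Red O or sirius red, and examined by light microscopy.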

[14] = system: Mus musculus; test: Reduction of plasma TNF-alpha levels in ob/ob mouse at 3 mg/kg administered daily via oral gavage for 31 days by ELISA relative to vehicle-treated control; format: functional, organism-based
Summary of the method: (§2)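 Male ob/ob mice treated daily by gavage (soybean vehicle); plasma LPS and TNF-α quantified by ELISA kits. For antibiotic groups, ob/ob mice first received an oral antibiotic cocktail (ampicillin 1 g/L, vancomycin, neomycin, gentamycin, erythromycin) for three weeks, then 3.0 mg/kg/day; n = 8 per group.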

[15] = system: Mus musculus; test: Downregulation of Nos2 mRNA expression in ob/ob mouse ileum at 3 mg/kg administered daily via oral gavage for 31 days by RNA-seq analysis; format: functional, organism-based
[16] = system: Mus musculus; test: Hypoglycemic activity in antibiotic-treated ob/ob mouse assessed as decrease in fasting blood glucose levels at 3 mg/kg administered daily via oral gavage for 3 weeks; format: functional, organism-based
Summary of the method: (§3)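 Male ob/ob mice pretreated three weeks with ampicillin (1 g/L), vancomycin, neomycin, gentamycin and erythromycin. Groups of n = 8 given 3.0 mg/kg/day orally in soybean vehicle versus vehicle. Plasma and hepatic lipids, fasting glucose, OGTT (glucose 2 g/kg after overnight fast) and HbA1c measured.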

[17] = system: Mus musculus; test: Hypoglycemic activity in antibiotic-treated ob/ob mouse assessed as decrease in HbA1c levels at 3 mg/kg administered daily via oral gavage for 3 weeks; format: functional, organism-based; summary of the method: as §3
[18] = system: Mus musculus; test: Hypoglycemic activity in antibiotic-treated ob/ob mouse assessed as decrease in blood glucose AUC at 3 mg/kg administered daily via oral gavage for 3 weeks by OGTT; format: functional, organism-based; summary of the method: as §3
[19] = system: Mus musculus; test: Hypolipidemic activity in antibiotic-treated ob/ob mouse assessed as decrease in plasma triglycerides levels at 3 mg/kg administered daily via oral gavage for 3 weeks; format: functional, organism-based; summary of the method: as §3
[20] = system: Mus musculus; test: Hypolipidemic activity in antibiotic-treated ob/ob mouse assessed as decrease in plasma total cholesterol levels at 3 mg/kg administered daily via oral gavage for 3 weeks; format: functional, organism-based; summary of the method: as §3
[21] = system: Mus musculus; test: Hypolipidemic activity in antibiotic-treated ob/ob mouse assessed as decrease in plasma LDL-C levels at 3 mg/kg administered daily via oral gavage for 3 weeks; format: functional, organism-based; summary of the method: as §3
[22] = system: Mus musculus; test: Hypolipidemic activity in antibiotic-treated ob/ob mouse assessed as decrease in hepatic total cholesterol levels at 3 mg/kg administered daily via oral gavage for 3 weeks; format: functional, organism-based; summary of the method: as §3
[23] = system: Mus musculus; test: Hypolipidemic activity in antibiotic-treated ob/ob mouse assessed as decrease in hepatic LDL-C levels at 3 mg/kg administered daily via oral gavage for 3 weeks; format: functional, organism-based; summary of the method: as §3
[24] = system: Mus musculus; test: Reduction of plasma LPS levels in antibiotic-treated ob/ob mouse at 3 mg/kg administered daily via oral gavage for 3 weeks by ELISA; format: functional, organism-based; summary of the method: as §2
[25] = system: Mus musculus; test: Antiobesity activity in ob/ob mouse assessed as cumulative food intake at 3 mg/kg administered daily via oral gavage for 25 days relative to vehicle-treated control

Q: For CC(C)=CCC/C(C)=C/CCC1=C[C@H](c2ccc(C(C)(C)C)cc2)OC1=O, which Stability [1] is on record?
A: Stable

Q: What about the Activity [2] of the same compound?
A: Non-Toxic

Q: What about the Activity [3] of the same compound?
A: Non-Toxic

Q: What about the Tmax [4] of the same compound?
A: 7 h

Q: What about the half-life [5] of the same compound?
A: 1.8 h

Q: What about the Activity [6] of the same compound?
A: Active

Q: What about the Activity [7] of the same compound?
A: Active

Q: And the Activity [8]?
A: Active

Q: What about the Activity [9] of the same compound?
A: Dose-dependent effect

Q: And the Activity [10]?
A: 43%

Q: And the Activity [11]?
A: Active

Q: And the Activity [12]?
A: Active

Q: And the Activity [13]?
A: Active

Q: And the Activity [14]?
A: Active

Q: And the Activity [15]?
A: Active

Q: And the Activity [16]?
A: inactive

Q: And the Activity [17]?
A: inactive

Q: And the Activity [18]?
A: inactive

Q: And the Activity [19]?
A: Active

Q: What about the Activity [20] of the same compound?
A: inactive

Q: What about the Activity [21] of the same compound?
A: inactive

Q: And the Activity [22]?
A: inactive

Q: And the Activity [23]?
A: inactive

Q: And the Activity [24]?
A: inactive

Q: And the Activity [25]?
A: 78%
